Consider 15 molecules from PubChem BioAssay.

Assay [1] can be described thus: OD615 S. cerevisiae growth inhibition, permissive medium, pilot counter-assay, permissive growth control for S. cerevisiae lifespan shortening project (AID 705;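 active = growth inhibition above 25% in both replicates, a cutoff set 3 SD above the mean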). Conditions: OD615, 24 h, at 10 µM, hits give high values. The essentials: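 System: S. cerevisiae with engineered DeaD lifespan system / Measured by: absorbance (optical density) at 615 nm / Read-out: reduction in yeast growth (OD615) / Times: 4 h cell pre-growth, 24 h exposure at 30 °C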

Assay [2] can be described thus: Restrictive medium S. cerevisiae growth inhibition, OD615, pilot screen of yeast lifespan reduction project, restrictive growth control (AID 706;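 active = growth inhibition above a set limit, 3 SD over mean compound inhibition, in both replicates, cut at about 43% in these data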;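 note: modified DeaD lifespan yeast strain shifted to restrictive glucose medium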). Conditions: OD615, 48 h, at 10 µM, hits give high values. The essentials:
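System: Engineered S. cerevisiae DeaD strain | Buffer or medium: Glucose-based CSMM-D restrictive medium | Schedule: 4 h pre-incubation, 48 h exposure at 30 °C | Technique: Optical density at 615 nm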

Assay [3] can be described thus: viability gain of MRP-1-high H69AR cells under doxorubicin, pilot screen, MRP-1 activator project, CellTiter-Glo, duplicate (AID 807).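 Note: compound pretreatment 18-22 h then 72 h combined with doxorubicin; 0% = doxorubicin alone and 100% = vehicle without doxorubicin.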 Conditions: H69AR viability with doxorubicin, CellTiter-Glo luminescence; at 10 µM; hits give high values. (In general: Cellular ATP, detected with luciferase, serves as a proxy for viable cell number.)
A short description of assay [4]: growth suppression of beta-catenin knockout HCT116, pilot screen, human colon tumor cells (AID 823;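 active = cell viability at or below a set limit in both duplicate runs, the limit being the all-compound median minus 4 SD, cut at about 23% in these data, passing the limit was not always enough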;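 note: 0% = wells killed by 20 µM Hyamine and 100% = untreated DMSO cell wells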). Conditions: CellTiter-Glo, 60 h, at 10 µM, hits give low values.
A short description of assay [5]: growth suppression of PTEN-deleted HCT116, pilot screen, cell-based, HCT116 clonal line, CellTiter-Glo (AID 824;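 active = viability at or below 27.92% in each of two runs, the all-compound median minus 4 SD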;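 note: 0% = 20 µM Hyamine control and 100% = vehicle cell control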). Conditions: 60 h, at 10 µM, hits give low values.
Assay [6] can be described thus: inhibitors of the yeast RAM network, pilot screen, dse1pr::URA3 reporter, 5-FOA selection (AID 869;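 active = inhibition over a set limit, the all-compound mean plus 3 SD, in both replicate runs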;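 note: 0% = DMSO wells with no growth and 100% = 10 µM 1-NA-PP1 with full growth; RAM network block rescues cells from 5-FOA so hits raise OD615 growth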). Conditions: S. cerevisiae dse1pr::URA3 5-FOA growth, OD615, 2 d; at 10 µM; hits give high values; strain carries analog-sensitive mutant Cbk1 kinase.
Assay [7] in a line: RAM signaling pathway blockade in yeast – S. cerevisiae, Pdr1DBD-CYC8 efflux-inhibited sensitized strain, primary screen (AID 1298;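 active = RAM network inhibition above 8.4% in each of two replicates, 3 SD over the compound average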;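 note: 0% = DMSO untreated cells without growth and 100% = 10 µM 1-NA-PP1 full growth; higher means more yeast growth rescued from 5-FOA killing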). The settings on record: S. cerevisiae cbk1-as DSE1-URA3 strain, 5-FOA growth OD615, 2 d; at 50 µM; hits give high values.

One may read the viability as a read-out of living cells in per cent, often relative to untreated cells. What is called inhibition is the share of the control response that was lost under treatment.

A number with no mark means an inactive call. Results filed as inconclusive are left out. Activity calls are given as the source filed them.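 Rule for the calls, unless noted: active = viability increase at or above a cutoff of the median across tested compounds plus 3 SD (cut at about 8.5% in these data, passing the limit was not always enough); inconclusive = some gains above the cutoff, reason not given; inactive = the rest.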

As for `N#CCc1ccc(NS(=O)(=O)c2ccc(N3CCCC3=O)cc2)cc1`, the growth inhibition in assay [1] was -10.7%; in assay [2] it was -7.71%. Besides, the viability increase in assay [3] was -0.69%. The viability in assay [4] was 89.8%; in assay [5], 88%. Moreover, the inhibition in assay [6] was 2.58%. Moreover, in assay [7], the RAM network inhibition was 0.32%.
As to `CCC1CCCCN1Cc1nc2c(c(=O)n(C)c(=O)n2C)n1Cc1cccc2ccccc12` (stereo not given), the growth inhibition was -13.7% in assay [1] and -7.96% in assay [2]. Moreover, the viability increase in assay [3] was -1.54%. The results for the viability in assay [4] and in assay [5] were 92.5% and 83.1%, respectively. The inhibition in assay [6] is 0.67%. The RAM network inhibition in assay [7] was 8.51%.
Consider `Cc1cc(C)c(NC(=O)CSc2nnc(-c3ccncc3)n2Cc2ccco2)c(Cl)c1`, for which the growth inhibition is 6.26% in assay [1] and 12.8% in assay [2]. The viability increase in assay [3] was -0.79%. The figures for the viability in assay [4] and in assay [5] were 98% and 93.1%, respectively. Moreover, in assay [6], the inhibition was 1.79%. Moreover, the RAM network inhibition in assay [7] was 6.08%.
On to `Cc1ccc(-c2nc(CSCC(=O)N3CCN(c4ccccn4)CC3)c(C)o2)cc1`, for which the figures for the growth inhibition in assay [1] and in assay [2] were -5.27% and 15.5%, respectively. In assay [3], the viability increase was -2.65%. Besides, the viability in assay [4] is 20.3% (active); in assay [5], 44.5%. Further, in assay [6], the inhibition is 1.56%. In addition, the RAM network inhibition in assay [7] is -0.57%.
Turning to `CCOc1ccc2ccccc2c1C(=O)Nc1cc(=O)n(C)c(=O)n1C`, the growth inhibition in assay [1] is -8.05%; in assay [2], -21.5%. The viability increase in assay [3] is 0.11%. Also, the viability in assay [4] was 107%; in assay [5], 94.4%. In assay [6], the inhibition is 1.17%. Further, the RAM network inhibition in assay [7] is -1.04%.
For the molecule `CCOc1ccc(Nc2ncnc(N)n2)cc1`, the growth inhibition was -16% in assay [1] and -1.21% in assay [2]. For the same molecule, in assay [3], the viability increase is 0.15%. Also, the viability in assay [4] is 97.4%; in assay [5], 102%. The inhibition in assay [6] is 0.055%. The RAM network inhibition in assay [7] was 1.11%.
As for `CC(=O)NC(CCS(C)(=O)=O)C(=O)Nc1cccc(Cl)c1Cl` (stereo not given), the growth inhibition in assay [1] is -2.35%; in assay [2], -13.9%. Further, in assay [3], the viability increase was -4.63%. For the same molecule, the viability in assay [4] is 101%; in assay [5] it was 97%. Also, the inhibition in assay [6] was 2.29%. Also, in assay [7], the RAM network inhibition is -0.83%.
With `CCCn1c(-c2ccc(OC)cc2)nc2ccccc21`, the growth inhibition in assay [1] was -16.6%; in assay [2], -12.9%. In assay [3], the viability increase was -0.51%. The figures for the viability in assay [4] and in assay [5] were 74.4% and 71.9%, respectively. Further, in assay [6], the inhibition is 2.18%. For the same molecule, in assay [7], the RAM network inhibition is 7.97%.
Regarding `Cn1ccnc1SCc1cn2cc(Br)ccc2n1`, the growth inhibition was 2.79% in assay [1] and 22.2% in assay [2]. Moreover, in assay [3], the viability increase was -3.12%. Besides, the viability is 91.8% in assay [4] and 84.7% in assay [5]. Moreover, the inhibition in assay [6] was 1.51%. In addition, the RAM network inhibition in assay [7] is 4.08%.
With `CC(NC(=O)c1ccco1)C(c1cccs1)N1CCN(c2ccccc2)CC1` (stereo not given), the figures for the growth inhibition in assay [1] and in assay [2] were -5.64% and -18.3%, respectively. The viability increase in assay [3] was -1.36%. Besides, the viability in assay [4] is 87.7%; in assay [5], 81.2%. In addition, the inhibition in assay [6] was 1.74%. Further, in assay [7], the RAM network inhibition was 5.06%.
On to `CC(C)(C)n1nc2c(c1NC(=O)c1ccccc1F)CS(=O)C2` (stereo not given), for which the figures for the growth inhibition in assay [1] and in assay [2] were 1.35% and 0.655%, respectively. Moreover, the viability increase in assay [3] is 0.62%. The viability in assay [4] and in assay [5] was 101% throughout. Besides, the inhibition in assay [6] was 1.66%. Moreover, in assay [7], the RAM network inhibition was 1.67%.
For `COc1ccc(Cl)cc1N1C(=O)C2CCCN2C1c1ccccc1F` (stereo not given), the growth inhibition was 2.31% in assay [1] and -4.76% in assay [2]. Moreover, the viability increase in assay [3] is -3.84%. Moreover, the viability in assay [4] was 93%; in assay [5], 95.1%. For the same molecule, the inhibition in assay [6] is 1.41%. Moreover, the RAM network inhibition in assay [7] is 1.3%.
As for `CCN1CCCC1CNC(=O)C1c2ccccc2C(=O)N(CCOC)C1c1ccc(F)cc1` (stereo not given), the results for the growth inhibition in assay [1] and in assay [2] were -3.19% and -18.9%, respectively. In addition, the viability increase in assay [3] was -1.76%. In addition, the viability in assay [4] was 95.6%; in assay [5], 98.1%. Further, the inhibition in assay [6] is 1.17%. In addition, the RAM network inhibition in assay [7] is 7.82%.
Turning to `C(=N\n1cnnc1)/C1CCCCC1`, the growth inhibition in assay [1] is -4.95%; in assay [2], -1.24%. Moreover, the viability increase in assay [3] is -2.8%. For the same molecule, the viability is 101% in assay [4] and 98.4% in assay [5]. The inhibition in assay [6] was 0.19%. In addition, the RAM network inhibition in assay [7] was 6.93%.
As to `COc1ccc(N2CCN(c3cc(=O)n(Cc4ccc(F)cc4)c(=O)[nH]3)CC2)cc1`, the growth inhibition in assay [1] was -4.88%; in assay [2], 1.23%. The viability increase in assay [3] was -2.97%. The values for the viability in assay [4] and in assay [5] were 92.9% and 86.3%, respectively. Further, the inhibition in assay [6] was 0.215%. The RAM network inhibition in assay [7] is 9.17%.
